Bioassay records as filed in PubChem BioAssay.
Shown are actives, neighbours in structure and some others; about 3.3% of the full set was active somewhere.
PRMT1 FP inh: PRMT1 methyltransferase inhibitors, primary screen, biochemical, fluorescence polarization; Protein arginine N-methyltransferase 1 (Homo sapiens), Q99873; recombinant PRMT1, activity-based probe fluorescence polarization; inhibition, % at 2.79 µM; actives 1.3% (n = 370,000);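 active = inhibition above about 21% made by adding two undisclosed values, limit read from the data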
Target sequence (Q99873 whole entry, looked up): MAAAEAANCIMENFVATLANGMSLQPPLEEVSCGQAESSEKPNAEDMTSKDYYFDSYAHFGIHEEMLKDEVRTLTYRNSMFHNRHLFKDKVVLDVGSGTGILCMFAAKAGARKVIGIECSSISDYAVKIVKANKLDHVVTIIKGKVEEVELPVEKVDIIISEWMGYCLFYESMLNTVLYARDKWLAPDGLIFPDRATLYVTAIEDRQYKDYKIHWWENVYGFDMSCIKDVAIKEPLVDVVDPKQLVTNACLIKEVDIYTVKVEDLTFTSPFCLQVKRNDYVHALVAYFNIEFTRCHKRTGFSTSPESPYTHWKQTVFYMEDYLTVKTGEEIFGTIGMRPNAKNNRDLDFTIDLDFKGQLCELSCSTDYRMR
TDP2 absorb: human TDP2 enzyme inhibitors, primary screen, biochemical, epi absorbance, recombinant enzyme; Tyrosyl-DNA phosphodiesterase 2 (Homo sapiens), O95551; T5PNP hydrolysis, p-nitrophenol absorbance 415 nm; inhibition, % at 12.8 µM; actives 0.34% (n = 370,000);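 active = inhibition above the mean of all tested compounds plus 3 SD, set per campaign, cut at about 25% in these data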;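 note: 0% = DMSO with enzyme and 100% = buffer with substrate but no TDP2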
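System – recombinant human TDP2 · Quantity – TDP2 enzyme at 120 nM final · Doses – single concentration, 12.8 µM nominal, with 1% DMSO · Incubation – 2 h at 37 °C · Measured by – epi absorbance of p-nitrophenol freed from T5PNP by hydrolysis · Read-out – % inhibition relative to enzyme-containing and enzyme-free wells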
UHRF1 MBD2 ctr: UHRF1 methylated DNA binding inhibitors, primary screen, counter-screen for MBD2 inhibitor project, biochemical, TR-FRET, human UHRF1, single concentration | AID 687016, 2013 | inhibition, % at 4.4 µM | actives 0.75% (n = 370,000) | UHRF1 binding to methylated oligo; in the data active = inhibition above about 21%;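 note: UHRF1 SRA domain binding a hemimethylated CpG hairpin DNA probe; 0% = median of test compound wells and 100% = reference inhibitor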
LEDGF integ inh: blockers of LEDGF/p75-dependent integrase strand transfer – biochemical, TR-FRET, high throughput, primary screen. actives 0.64% (n = 370,000). inhibition, % at 3.7 µM. TR-FRET IN-LEDGF/p75 DNA integration, Eu/Cy5. HIV-1 integrase (with human LEDGF/p75);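 active = inhibition above the screen-wide mean plus 3 SD, cut at about 13% in these data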;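 note: signal is the Cy5 over europium emission ratio at 671 and 618 nm; 0% = plate median of compound wells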
MBD2 DNA inh: inhibitors of MBD2 binding to methylated DNA, primary screen, biochemical, TR-FRET, DNA-binding domain, human | MBD2 binding to methylated oligonucleotide | inhibition, % at 4.4 µM | actives 0.31% (n = 370,000); in the data active = inhibition above about 13%
SIAE primary: human SIAE inhibitors, primary screen, biochemical, fluorescence polarization, FP-Rh probe, 1536-well HTS; Sialate O-acetylesterase (Homo sapiens), Q9HAT2; SIAE FP-Rh probe binding; inhibition, % at 9.66 µM; actives 0.69% (n = 370,000); AID 1053197, 2014;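 active = inhibition above a cutoff: mean of compounds within the control limits plus 3 SD of those, cut at about 17% in these data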;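 note: 0% = plate median of compound wells and 100% = probe without SIAE protein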
IN multimer act: HIV-1 IN multimer formation enhancers, counter-screen for LEDGF/p75 integration inhibitor project, biochemical, TR-FRET; actives 17% (n = 2,000); AID 1053131, 2014; activation, % at 7.7 µM; shares compounds with LEDGF integ inh; TR-FRET HIV-1 integrase multimerization; in the data active = activation above about 8.9%
TRFRET interf: TR-FRET optical interference artefacts, confirmation, artefact control for LEDGF/p75-dependent integration inhibitor project, biochemical, HIV-1 IN multimerization | shares compounds with LEDGF integ inh | TR-FRET optical interference counterscreen | inhibition, % at 7.7 µM | 2,000 tested, under 10 active;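 active = inhibition above the mean over all tested compounds plus 3 SD, which no compound reached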;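 note: 0% = integrase with antibodies and DMSO and 100% = antibodies without integrase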
IN-LEDGF confirm: inhibitors of HIV-1 IN-LEDGF/p75 DNA integration, confirmation, biochemical, TR-FRET; shares compounds with LEDGF integ inh; AID 1053136, 2014; inhibition, % at 3.7 µM; actives 36% (n = 2,000); TR-FRET LEDGF/p75-dependent HIV-1 integration; in the data active = inhibition above about 14%
* = called active by the depositor; / = not tested or not shown.

SMILES	PRMT1 FP inh	TDP2 absorb	UHRF1 MBD2 ctr	LEDGF integ inh	MBD2 DNA inh	SIAE primary	IN multimer act	TRFRET interf	IN-LEDGF confirm
CC(=O)Nc1ccc(NC(=O)C2CC(=O)N=C(N)S2)cc1 (stereo not drawn)	-1	5	-3	1	-2	11	/	/	/
CCOC(=O)CCCCC(=O)c1[nH]c(=O)[nH]c1CSc1nc(C)cc(=O)[nH]1	1	-11	0	35*	5	2	4	-16	49*
C[C@@H]1COc2cccc(F)c2S(=O)(=O)N1C	-1	9	0	-4	-1	-5	/	/	/
COc1ccc(Cl)cc1N(CC(=O)Nc1cccc(SC)c1)S(C)(=O)=O	-4	-8	6	40*	-6	0	-1	3	-3
O=C1C(=NO)CCc2ccccc21	8	20	-1	29*	-7	7	3	-11	26*
O=C(COC(=O)C1COc2ccccc2O1)NC1CCS(=O)(=O)C1 (stereo not drawn)	3	-4	8	-2	0	1	/	/	/
C=CCCC(=O)N(Cc1ccccc1)c1ccccc1C(=O)Nc1cc(OC)ccc1OC	-1	0	0	2	4	3	/	/	/
CCOc1ccc(CC(=O)N/N=C/c2cccnc2)cc1OCC	-1	7	-4	70*	-3	0	2	-10	0
C=CCn1c(SCC(=O)c2ccc(O)c(O)c2)nnc1-c1ccccc1OC	10	-8	3	-6	1	4	/	/	/
COc1cccc([C@@H]2NC(=O)C/C=C/[C@H](C)[C@H](c3cccc(OC)c3)NC(=O)C/C=C/[C@@H]2C)c1	-1	6	17	-1	4	2	/	/	/
CN(CCc1ccccc1)C(=O)c1ccc(NC(=O)Cc2cccc(NC(=O)C3CCN(C(=O)c4ccccc4)CC3)c2)cc1	2	0	1	21*	-1	4	-3	13	1
O=C(O)c1cc(O)c2c(c1)C(=O)c1cc(O)cc(O)c1C2=O	12	7	26*	20*	-3	-10	44*	-157	25*
CCCN(CCC)CCNC(=O)c1cc2c(-c3ccccc3F)nn(C)c2s1	1	9	4	-4	1	-1	/	/	/
Oc1ccc(CNc2ccc(C(F)(F)F)cc2F)c2cccnc12	10	5	-7	1	1	4	/	/	/
O=C(O)c1cccc(Cn2c(Cl)c(/C=N/NC(=O)c3ccc(O)cc3)sc2=O)c1	14	-5	0	2	-6	-11	/	/	/
O=C(Cn1c(=O)n(Cc2ccco2)c(=O)c2c3c(sc21)CCCC3)Nc1ccccc1	8	1	3	3	5	-50	/	/	/
CCC(=O)N1CCc2cc(Br)c(S(=O)(=O)NCCCN(C)Cc3ccccc3)cc21	-1	2	-2	0	-2	5	/	/	/
CC(=C/C(=O)O)/C=C/c1ccc(Cl)o1	10	-3	32*	13*	8	-3	5	-27	54*
Cc1coc2c1c(C)cc1oc(=O)c(Cc3ccccc3)c(C)c12	-1	7	-1	15*	1	-4	-4	20	4
N#Cc1cc2c(nc1SCc1ccccc1)CCC2	-1	9	-2	-2	-2	1	/	/	/
COC(=O)C1=C(C)N(Cc2cccc(C(F)(F)F)c2)C(=NCc2ccc(OC)cc2)NC1c1ccccc1C(F)(F)F (stereo not drawn)	0	1	0	-2	-1	4	/	/	/
COc1ccc(OC)c(C2C(C#N)=C(N)Oc3cc(N)ccc32)c1 (stereo not drawn)	9	-3	-4	14*	-5	-1	2	-9	-4
NC(c1csc(Nc2ccccn2)n1)C1CCCCC1 (stereo not drawn)	-1	-11	-1	14*	0	0	0	1	3
CCOC(=O)CCCCC(=O)c1[nH]c(=O)[nH]c1CN1CCOCC1	-1	-2	-1	17*	-4	5	0	-1	13
COc1ccc(Cc2c(-c3ccccc3)nc3ccc(Br)cn23)c(C)c1	2	-4	15	1	4	-3	/	/	/
SMILES	PRMT1 FP inh	TDP2 absorb	UHRF1 MBD2 ctr	LEDGF integ inh	MBD2 DNA inh	SIAE primary	IN multimer act	TRFRET interf	IN-LEDGF confirm
N#CCC1(O)C(=O)N(Cc2ccccc2)c2ccccc21 (stereo not drawn)	-1	-2	-3	76*	2	-7	1	-3	-10
O=C(CNS(=O)(=O)c1ccc(F)cc1)N1CCN(c2ccccn2)CC1	-1	4	2	-4	3	1	/	/	/
Cc1nc(SCC(=O)NCc2ccc3c(c2)OCO3)c(C#N)c2c1CCCC2	-1	1	0	91*	-5	4	1	-3	2
CS(=O)(=O)N(CC(=O)N1CCOCC1)c1ccc(Cl)cc1	0	0	1	-3	3	-4	/	/	/
O=C(NCc1ccco1)C1CCCN(c2ncccn2)C1 (stereo not drawn)	3	-9	1	-4	4	0	/	/	/
O=C(NCc1ccco1)c1ccc(S(=O)(=O)N2CCOCC2)cc1	11	11	12	14*	0	6	2	-8	20*
